A short description of data set [1]: Partition coefficient (logP). In kind it is physicochemical. As to conditions: octanol/water. Put shortly:
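Partitioning between octanol and pH 7.4 buffer.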

Data set [2] in a line: Half life of compound was determined in dog. In kind it is ADME, organism-based, Canis lupus familiaris. As to conditions: in vivo. Put shortly: (§1)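 Dogs given 0.2 mpk iv and 1 mpk po, in water; bioavailability, clearance and half-life taken from the plasma PK profile.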
Data set [3] in a line: Percent binding of compound towards human plasma protein was determined. In kind it is ADME, cell-free. A digest of the protocol: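 Human plasma, diluted, with ultrafiltration in pH 7.4 buffer at room temperature. Solutions analyzed by HPLC; high-throughput format.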
Data set [4] can be described thus: Bioavailability in dog. The class given is ADME, organism-based, Canis lupus familiaris. Particulars: in vivo. A digest of the protocol: as §1
The target of data set [5] is Integrin alpha-V/beta-3 (Homo sapiens, UniProt P05106+P06756). Put plainly: Inhibition of alphaV-beta3 integrin binding. In kind it is protein-complex assay. A digest of the protocol:
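Scintillation-proximity assay. Displacement of a 125I-labelled iodobenzenesulfonylamino naphthyridine propionic acid radioligand from purified recombinant human αvβ3 is measured.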

Data set [6] in a line: Plasma clearance in dog was determined. In kind it is ADME, organism-based, Canis lupus familiaris. Put shortly:
as §1

Data set [7] in a line: Bioavailability of compound was determined in rhesus monkey. In kind it is ADME, organism-based, Macaca mulatta. As to conditions: in vivo.
Data set [8] is described as follows: Plasma clearance in rat was determined. In kind it is ADME, organism-based.
Data set [9] is described as follows: Plasma clearance in rhesus monkey was determined. The class given is ADME, organism-based. Particulars: cercopithecidae.
For data set [10], the species on record is Rattus norvegicus. In words: Inhibitory effect of 30 mpk compound b.i.d. for 28 days was determined by bone mineral density in ovariectomized female rat. In kind it is functional. Put shortly: (§2)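 Female rats ovariectomized and, within 24 h, dosed orally b.i.d. for 28 days (n = 10/group), with sham and OVX-vehicle groups. BMD measured by DXA at the distal femoral metaphysis and central femur. Result expressed as DFM:central BMD ratio (mean ± SEM).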

The nature of data set [11]: Bioavailability in rat. In kind it is ADME, organism-based. Particulars: in vivo.
The nature of data set [12]: Half life of compound was determined in rat. Particulars: in vivo. The class given is ADME, organism-based.
The nature of data set [13]: Half life of compound was determined in rhesus monkey. The class given is ADME. As to conditions: cercopithecidae, in vivo.
Data set [14] is filed under the species Rattus norvegicus. In words: Inhibitory effect of 10 mpk compound b.i.d. for 28 days was determined by bone mineral density in ovariectomized female rat. The class given is functional. Put shortly:
as §2

Data set [15] is filed under the species Rattus norvegicus. In words: distal femoral metaphysis bone mineral density in young male rat after constant infusion of compound was determined. In kind it is functional. Put shortly:
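Growing male Sprague–Dawley rats (160 g) treated 10 days. Compound at 60 mg/mL in water with <1 equiv 1 N HCl, given by implanted subcutaneous osmotic minipump to a steady-state concentration of 800 nM (n = 15). PK checked in 3 parallel rats. Alendronate control 0.005 mpk sc qd. Right femur excised, stored in 70% ethanol, DFM BMD by DXA.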

A short description of data set [16]: Selectivity for alphaV-beta3 over alphaV-beta5 integrins. On the set-up: species or system Homo sapiens. A digest of the protocol: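 αvβ3 binding is measured by SPA displacement of a 125I-iodobenzenesulfonylamino radioligand from purified recombinant human αvβ3. The αvβ5 counterscreen uses the same radioligand displaced from purified recombinant αvβ5 in a similar SPA.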

The results in this text go back to ChEMBL document CHEMBL1145748, “Nonpeptide alphavbeta3 antagonists. 8. In vitro and in vivo evaluation of a potent alphavbeta3 antagonist for the prevention and treatment of osteoporosis” (J Med Chem, 2003).

In general, logP refers to a log measure of how a compound divides between an organic and an aqueous phase. The term half-life denotes the time in which the quantity being followed falls by half. By bioavailability is commonly meant the share of a dose that reaches the circulation, judged against a reference dose that is usually intravenous. What is called IC50 is the midpoint of a concentration-inhibition curve. What is called clearance is the rate of elimination divided by the concentration.

The structures appear in SMILES notation.

Chain of Integrin alpha-V/beta-3 (P05106 27-788 limits assumed): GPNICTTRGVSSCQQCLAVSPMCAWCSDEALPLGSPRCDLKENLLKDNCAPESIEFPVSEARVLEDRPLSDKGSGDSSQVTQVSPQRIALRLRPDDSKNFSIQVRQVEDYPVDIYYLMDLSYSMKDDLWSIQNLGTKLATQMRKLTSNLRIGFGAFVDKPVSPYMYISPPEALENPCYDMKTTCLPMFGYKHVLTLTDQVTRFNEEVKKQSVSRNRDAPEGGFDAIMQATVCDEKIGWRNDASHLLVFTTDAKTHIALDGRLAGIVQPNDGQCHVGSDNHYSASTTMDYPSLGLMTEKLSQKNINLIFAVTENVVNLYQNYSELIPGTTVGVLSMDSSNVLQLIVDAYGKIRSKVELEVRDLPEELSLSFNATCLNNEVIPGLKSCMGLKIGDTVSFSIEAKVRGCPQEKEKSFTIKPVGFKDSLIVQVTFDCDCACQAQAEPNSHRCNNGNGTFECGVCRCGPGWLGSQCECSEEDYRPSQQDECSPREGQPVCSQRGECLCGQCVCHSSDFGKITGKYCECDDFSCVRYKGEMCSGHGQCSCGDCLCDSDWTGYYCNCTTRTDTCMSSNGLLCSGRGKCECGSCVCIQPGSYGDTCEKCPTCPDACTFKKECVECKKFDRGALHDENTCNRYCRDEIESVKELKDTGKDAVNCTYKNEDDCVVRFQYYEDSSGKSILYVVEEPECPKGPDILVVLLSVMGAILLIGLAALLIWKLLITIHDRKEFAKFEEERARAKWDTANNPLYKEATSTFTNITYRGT
Chain of Integrin alpha-V/beta-3 (P06756 31-889 limits assumed): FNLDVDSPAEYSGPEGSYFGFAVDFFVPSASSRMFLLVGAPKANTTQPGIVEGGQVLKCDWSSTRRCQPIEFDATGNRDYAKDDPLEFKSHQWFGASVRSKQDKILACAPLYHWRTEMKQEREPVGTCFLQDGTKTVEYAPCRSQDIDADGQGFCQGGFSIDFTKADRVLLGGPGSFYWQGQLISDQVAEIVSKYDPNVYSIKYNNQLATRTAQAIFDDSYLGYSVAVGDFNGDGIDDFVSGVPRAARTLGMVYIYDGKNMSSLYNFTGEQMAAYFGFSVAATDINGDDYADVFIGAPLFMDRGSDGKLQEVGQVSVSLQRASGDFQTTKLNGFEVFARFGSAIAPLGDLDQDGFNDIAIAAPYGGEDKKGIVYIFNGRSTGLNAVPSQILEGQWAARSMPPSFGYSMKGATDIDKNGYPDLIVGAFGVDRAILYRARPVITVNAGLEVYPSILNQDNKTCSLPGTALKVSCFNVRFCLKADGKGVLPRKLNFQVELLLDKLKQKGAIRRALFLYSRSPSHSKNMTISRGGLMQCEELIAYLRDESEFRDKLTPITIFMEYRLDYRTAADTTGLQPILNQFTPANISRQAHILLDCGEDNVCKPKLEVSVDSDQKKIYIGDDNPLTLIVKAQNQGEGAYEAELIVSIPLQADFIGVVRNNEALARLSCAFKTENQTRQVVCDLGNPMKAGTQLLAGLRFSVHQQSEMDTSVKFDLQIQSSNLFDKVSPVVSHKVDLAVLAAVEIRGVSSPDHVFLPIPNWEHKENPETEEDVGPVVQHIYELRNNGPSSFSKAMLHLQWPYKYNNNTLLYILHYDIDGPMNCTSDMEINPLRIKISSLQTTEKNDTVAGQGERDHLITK
Chain of Integrin alpha-V/beta-3 (P06756 891-1048 limits assumed): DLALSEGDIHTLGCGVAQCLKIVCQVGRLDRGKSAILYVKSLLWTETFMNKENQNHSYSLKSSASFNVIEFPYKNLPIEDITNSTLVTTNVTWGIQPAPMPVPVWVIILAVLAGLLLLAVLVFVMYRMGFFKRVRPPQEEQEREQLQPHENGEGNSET

Consider `O=C(O)C[C@@H](c1ccc2c(c1)OCC2)N1CCN(CCCc2ccc3c(n2)NCCC3)C1=O`, for which the logP in data set [1] worked out at 0.8. In [2], this compound had a half-life of 2.7 h. In [3], this compound registered a Plasma protein binding of 98%. This compound returned a bioavailability in data set [4] of 75%. In addition, the IC50 in data set [5] amounted to 0.1 nM. The compound also showed a clearance in data set [6] of 4.1 mL/min/kg.

For the compound `COc1ccc([C@H](CC(=O)O)N2CCN(CCCc3ccc4c(n3)NCCC4)C2=O)cn1`, the bioavailability came to 74% in data set [7], 26% in data set [11] and 64% in [4]. Also, in [1], the logP stood at 0.21. In addition, the values for the clearance in data set [8], in data set [9] and in [6] were 47 mL/min/kg, 9 mL/min/kg and 6.4 mL/min/kg, respectively. Also, the values for the half-life in data set [2], in [12] and in data set [13] were 3.5 h, 3 h and 2 h, respectively. The DFM:central BMD ratio in data set [10] amounted to 0.951; in data set [14], 0.908. The Plasma protein binding in data set [3] amounted to 88%. For the same compound, the IC50 worked out at 0.08 nM in data set [5] and 10 nM in data set [16]. For the same compound, in data set [15], the BMD worked out at 142.2 mg cm**-2.

In data set [1], `O=C(O)C[C@@H](c1cccnc1)N1CCN(CCCc2ccc3c(n2)NCCC3)C1=O` showed a logP of -0.55. The same compound had a half-life in data set [2] of 0.9 h. The compound also showed a Plasma protein binding in data set [3] of 61%. Moreover, the bioavailability in data set [4] turned out to be 10%. Also, the IC50 in [5] was 0.25 nM. This compound came in with a clearance in data set [6] of 70 mL/min/kg.

In data set [5], `COc1ccc([C@H](CC(=O)O)N2CCN(CCCc3ccc4c(n3)NC(=O)CC4)C2=O)cn1` had an IC50 of 141 nM.

`COc1ccc([C@H](CC(=O)O)N2CCN(CCCc3ccc4c(n3)NC(O)CC4)C2=O)cn1` (some centres not stated) registered an IC50 in data set [5] of 0.4 nM.

In data set [1], `COc1ccc([C@H](CC(=O)O)N2CCN(CCCc3ccc4c(n3)NCCC4)C2=O)cc1F` yielded a logP of 0.82. The half-life in data set [2] is 2.6 h. This compound also yielded a Plasma protein binding in data set [3] of 95%. This compound returned a bioavailability in data set [4] of 94%. The compound also returned an IC50 in [5] of 0.35 nM. The clearance in data set [6] worked out at 5.1 mL/min/kg.

Turning to `COc1ccc([C@H](CC(=O)O)N2CCN(CCC(=O)c3ccc4c(n3)NCCC4)C2=O)cn1`, the IC50 in data set [5] was determined as 3 nM.
